In PMC3448846 (European neuropsychopharmacology : the journal of the …, 2012):
Read-outs that look alike come from different tables or passages of the source.

Columns and labels:
α3β3γ2 GABAA receptors = α3β3γ2 GABAA receptors (Rattus norvegicus, UniProt P18508+P20236); assay: Two electrode voltage clamp, modulation of EC3 GABA current in Xenopus oocytes; assay type: cell-based
α1β3γ2 GABAA receptors = α1β3γ2 GABAA receptors (Rattus norvegicus, UniProt P18508+P62813); assay: as above; assay type: cell-based
[1] = test system: spatial learning and memory; assay: Morris water maze; assay type: in vivo, male Wistar rats; details: for effect on Morris water-maze performance on its own: WYS8 0.2, 1 and 10 mg/kg i.p., β-CCt 5 mg/kg i.p.
Outline: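 Male Wistar rats, 220–250 g, n=8/group, dosed i.p. in 85% water/14% propylene glycol/1% Tween 80 (sonicated) 20 min before each daily block for 5 acquisition days. Pool 200 cm wide with 23°C water; 15×10 cm platform 2 cm below the surface. Each block had 4 trials (max 120 s, 60 s interval, pseudorandom starts). Per-rat daily means were recorded. The probe trial measured target-region time and peripheral-ring distance.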

α2β3γ2 GABAA receptors = α2β3γ2 GABAA receptors (Rattus norvegicus, UniProt P18508+P23576); assay: Two electrode voltage clamp, modulation of EC3 GABA current in Xenopus oocytes; assay type: cell-based
α5β3γ2 GABAA receptors = α5β3γ2 GABAA receptors (Rattus norvegicus, UniProt P18508+P19969); assay: as above; assay type: cell-based; details: for % of control current: EC3 GABA, α5β3γ2
α5β3γ2 GABAA/BZ site = details: α5 GABAA receptors; ref Yin et al., 2010; cited from earlier work
α1β3γ2 GABAA/BZ site = details: recombinant human receptors; ref Yin et al., 2010; cited from earlier work
α2β3γ2 GABAA/BZ site = details: α2 GABAA receptors; ref Yin et al., 2010; cited from earlier work
[2] = Quantification in rat brain tissue; assay type: in vivo, Wistar rats; details: Wistar, intraperitoneal, 10 mg/kg, total brain concentration, highest behaviorally tested dose
α3β3γ2 GABAA/BZ site = details: α3 GABAA receptors; ref Yin et al., 2010; cited from earlier work
α1 GABAA receptors = details: after 7 days of treatment, ref Wu et al., 1995, cited from earlier work
[3] = test system: spatial learning and memory; details: ref Savić et al, 2009, cited from earlier work
[4] = WYS8 0.2 and 10 mg/kg + DZP 2 mg/kg i.p.

α2β3γ2 GABAA receptors, sequence (P23576 29-451): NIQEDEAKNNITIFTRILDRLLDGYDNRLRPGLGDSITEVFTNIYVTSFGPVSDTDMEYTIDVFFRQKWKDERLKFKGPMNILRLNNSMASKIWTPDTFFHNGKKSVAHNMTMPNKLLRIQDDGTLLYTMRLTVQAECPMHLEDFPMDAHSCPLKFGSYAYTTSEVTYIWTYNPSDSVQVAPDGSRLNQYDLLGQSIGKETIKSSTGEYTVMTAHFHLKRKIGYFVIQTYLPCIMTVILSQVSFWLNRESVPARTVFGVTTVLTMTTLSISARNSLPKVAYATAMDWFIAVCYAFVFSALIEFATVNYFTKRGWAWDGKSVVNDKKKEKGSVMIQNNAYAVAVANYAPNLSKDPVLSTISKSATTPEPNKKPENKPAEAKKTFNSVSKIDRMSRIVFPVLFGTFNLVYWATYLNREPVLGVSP
α2β3γ2 GABAA receptors, sequence (P63079 26-473 partner): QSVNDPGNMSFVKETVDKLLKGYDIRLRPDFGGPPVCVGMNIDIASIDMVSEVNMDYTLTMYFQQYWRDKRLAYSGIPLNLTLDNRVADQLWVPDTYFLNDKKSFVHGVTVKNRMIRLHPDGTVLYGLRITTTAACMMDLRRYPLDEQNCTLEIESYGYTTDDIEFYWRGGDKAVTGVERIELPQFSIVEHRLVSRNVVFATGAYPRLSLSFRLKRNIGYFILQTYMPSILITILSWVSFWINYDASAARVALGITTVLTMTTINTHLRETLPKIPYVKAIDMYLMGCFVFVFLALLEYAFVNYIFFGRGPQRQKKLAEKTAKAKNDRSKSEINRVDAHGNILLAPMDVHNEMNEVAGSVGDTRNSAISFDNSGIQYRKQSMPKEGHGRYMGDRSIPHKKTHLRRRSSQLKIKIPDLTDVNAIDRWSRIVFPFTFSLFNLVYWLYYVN
α2β3γ2 GABAA receptors, sequence (P18508 39-466): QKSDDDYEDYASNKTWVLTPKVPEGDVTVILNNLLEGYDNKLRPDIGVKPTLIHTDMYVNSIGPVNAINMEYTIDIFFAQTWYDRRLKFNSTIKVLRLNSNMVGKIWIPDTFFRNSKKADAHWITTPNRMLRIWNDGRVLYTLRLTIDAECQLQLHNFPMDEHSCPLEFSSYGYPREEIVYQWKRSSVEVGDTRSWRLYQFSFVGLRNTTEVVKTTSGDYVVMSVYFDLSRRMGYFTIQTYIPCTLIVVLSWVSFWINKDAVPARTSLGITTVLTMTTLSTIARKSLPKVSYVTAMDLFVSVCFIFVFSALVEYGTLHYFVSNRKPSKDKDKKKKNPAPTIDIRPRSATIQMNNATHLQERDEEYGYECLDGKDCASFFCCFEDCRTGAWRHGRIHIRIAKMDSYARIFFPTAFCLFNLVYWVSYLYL
α5β3γ2 GABAA receptors, sequence (P19969 32-464 limits assumed): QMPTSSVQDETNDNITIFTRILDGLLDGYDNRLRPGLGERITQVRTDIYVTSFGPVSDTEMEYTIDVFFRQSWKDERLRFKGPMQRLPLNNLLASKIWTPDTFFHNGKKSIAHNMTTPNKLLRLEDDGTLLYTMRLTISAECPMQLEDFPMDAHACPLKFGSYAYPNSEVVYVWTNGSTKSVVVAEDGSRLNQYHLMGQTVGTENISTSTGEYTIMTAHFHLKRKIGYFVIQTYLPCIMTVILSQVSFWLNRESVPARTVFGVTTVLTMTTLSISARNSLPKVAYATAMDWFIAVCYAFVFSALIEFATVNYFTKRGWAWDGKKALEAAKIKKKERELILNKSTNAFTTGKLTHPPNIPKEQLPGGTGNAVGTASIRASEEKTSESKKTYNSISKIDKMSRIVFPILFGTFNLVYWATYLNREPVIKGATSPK
α5β3γ2 GABAA receptors, sequence (P63079 26-473 partner): as the sequence (P63079 26-473 partner) above
α5β3γ2 GABAA receptors, sequence (P18508 39-466): as the sequence (P18508 39-466) above
α3β3γ2 GABAA receptors, sequence (P20236 29-493): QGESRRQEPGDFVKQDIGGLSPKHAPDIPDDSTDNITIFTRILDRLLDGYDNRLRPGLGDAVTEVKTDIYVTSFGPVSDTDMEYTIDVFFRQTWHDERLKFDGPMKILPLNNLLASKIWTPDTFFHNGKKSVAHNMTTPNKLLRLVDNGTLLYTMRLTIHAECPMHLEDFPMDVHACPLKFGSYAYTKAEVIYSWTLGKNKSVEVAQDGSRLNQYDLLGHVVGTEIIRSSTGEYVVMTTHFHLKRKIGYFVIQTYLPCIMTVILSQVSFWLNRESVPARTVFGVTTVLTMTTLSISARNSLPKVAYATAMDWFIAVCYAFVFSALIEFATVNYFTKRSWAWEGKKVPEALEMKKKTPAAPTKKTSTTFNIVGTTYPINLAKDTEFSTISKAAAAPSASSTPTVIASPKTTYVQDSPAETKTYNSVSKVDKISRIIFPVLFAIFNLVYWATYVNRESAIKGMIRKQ
α3β3γ2 GABAA receptors, sequence (P63079 26-473 partner): as the sequence (P63079 26-473 partner) above
α3β3γ2 GABAA receptors, sequence (P18508 39-466): as the sequence (P18508 39-466) above
α1β3γ2 GABAA receptors, sequence (P62813 28-455): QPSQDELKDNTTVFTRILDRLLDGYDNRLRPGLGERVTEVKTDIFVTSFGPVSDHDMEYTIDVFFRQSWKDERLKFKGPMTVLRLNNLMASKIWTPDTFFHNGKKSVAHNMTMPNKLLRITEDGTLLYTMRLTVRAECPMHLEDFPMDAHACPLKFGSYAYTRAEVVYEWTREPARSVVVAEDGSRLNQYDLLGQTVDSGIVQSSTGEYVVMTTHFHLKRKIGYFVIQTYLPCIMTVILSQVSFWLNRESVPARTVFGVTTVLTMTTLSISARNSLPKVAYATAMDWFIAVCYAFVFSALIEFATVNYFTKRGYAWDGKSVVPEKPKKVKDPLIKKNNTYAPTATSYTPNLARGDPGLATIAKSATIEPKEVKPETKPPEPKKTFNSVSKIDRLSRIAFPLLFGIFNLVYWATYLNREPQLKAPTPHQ
α1β3γ2 GABAA receptors, sequence (P63079 26-473 partner): as the sequence (P63079 26-473 partner) above
α1β3γ2 GABAA receptors, sequence (P18508 39-466): as the sequence (P18508 39-466) above

SMILES: CN1C(=O)CN=C(c2ccccc2)c2cc(Cl)ccc21 [DZP, diazepam, reference compound]
- remaining activity at 0.01 µM (α3β3γ2 GABAA receptors; read-out: % of control current): 167 ± 8%
- remaining activity at 0.01 µM (α1β3γ2 GABAA receptors; read-out: % of control current): 136 ± 3%
- total distance travelled during acquisition ([1]; 2 mg/kg i.p., vs solvent-treated controls): significantly longer distances than solvent-treated controls during all five days
- remaining activity at 0.01 µM (α2β3γ2 GABAA receptors; read-out: % of control current): 193 ± 5%
- remaining activity at 0.01 µM (α5β3γ2 GABAA receptors; read-out: % of control current): 160 ± 2%

SMILES: C#Cc1cccc2c1[nH]c1cnc(C(=O)OC(C)(C)C)cc12 [WYS8, 8-ethynyl-β-carboline-3-carboxylate-t-butyl ester]
- % of control current (α3β3γ2 GABAA receptors; 10 nM compound, EC3 GABA, α3β3γ2): no significant stimulation
- remaining activity at 0.1 µM (α3β3γ2 GABAA receptors; read-out: % of control current): 126 ± 7%
- potentiation (α1β3γ2 GABAA receptors; at 100 nM, α1-subtype): 40%
- remaining activity at 0.01 µM (α1β3γ2 GABAA receptors; read-out: % of control current): 124 ± 3%
- remaining activity at 0.1 µM (α1β3γ2 GABAA receptors; read-out: % of control current): 141 ± 5%
- Ki (α5β3γ2 GABAA/BZ site): 208 nM
- effect of addition to DZP on DZP's actions in the water maze ([1]; WYS8 0.2, 1 and 10 mg/kg + DZP 2 mg/kg i.p.): did not generally affect the BZ’s actions
- activity in the water maze when combined with β-CCt ([1]; WYS8 0.2, 1 and 10 mg/kg + β-CCt 5 mg/kg i.p.): devoid of any activity
- effect on Morris water-maze performance on its own [1]: no substantial effect
- latency on the fourth day, combination with DZP vs DZP alone [1, 4]: significantly longer latencies than those treated with DZP alone
- total distance on the fourth day, combination with DZP vs DZP alone [1, 4]: significantly longer distances than those treated with DZP alone
- % of control current (α2β3γ2 GABAA receptors; 10 nM compound, EC3 GABA, α2β3γ2): no significant stimulation
- remaining activity at 0.1 µM (α2β3γ2 GABAA receptors; read-out: % of control current): 109 ± 2%
- binding affinity at α1 GABAA receptors (α1β3γ2 GABAA/BZ site): sub-nanomolar
- Ki (α2β3γ2 GABAA/BZ site): 111 nM
- concentration at 20 min [2]: < 100 nM
- % of control current (α5β3γ2 GABAA receptors; 10 nM compound): no significant stimulation
- % of control current (α5β3γ2 GABAA receptors; 100 nM compound): non-significant changes
- modulation of EC3 GABA response (α5β3γ2 GABAA receptors; 1 μM compound, α5 GABAA receptors): significant, though relatively small negative modulation
- Ki (α3β3γ2 GABAA/BZ site): 102 nM

SMILES: CCN(CC)CCN1C(=O)CN=C(c2ccccc2F)c2cc(Cl)ccc21 [flurazepam]
- decrease of binding of radiolabelled zolpidem (α1 GABAA receptors; cerebellum): 23%
- decrease of binding of radiolabelled zolpidem (α1 GABAA receptors; hippocampus): 14%

SMILES: CC(C)(C)OC(=O)c1cc2c(cn1)[nH]c1ccccc12 [β-CCt, t-butyl-β-carboline-3-carboxylate, reference compound]
- effect on Morris water-maze performance on its own [1]: no substantial effect
- binding affinity at α1 GABAA receptors (α1β3γ2 GABAA/BZ site): sub-nanomolar
- effect on spatial learning deficits induced by DZP in the water maze ([3]; acquisition): almost completely abolished
- effect on spatial memory deficits induced by DZP, probe trial [3]: at least partially prevented
